Source: ChEMBL document CHEMBL1955718, “Discovery of new orally effective analgesic and anti-inflammatory hybrid furoxanyl N-acylhydrazone derivatives” (Bioorg Med Chem, 2012)

Tests used:
[1] = target: T1, Prostaglandin G/H synthase 2 (Homo sapiens) (UniProt P35354); assay: Inhibition of human recombinant COX-2 at 50 uM
T1 sequence (whole entry): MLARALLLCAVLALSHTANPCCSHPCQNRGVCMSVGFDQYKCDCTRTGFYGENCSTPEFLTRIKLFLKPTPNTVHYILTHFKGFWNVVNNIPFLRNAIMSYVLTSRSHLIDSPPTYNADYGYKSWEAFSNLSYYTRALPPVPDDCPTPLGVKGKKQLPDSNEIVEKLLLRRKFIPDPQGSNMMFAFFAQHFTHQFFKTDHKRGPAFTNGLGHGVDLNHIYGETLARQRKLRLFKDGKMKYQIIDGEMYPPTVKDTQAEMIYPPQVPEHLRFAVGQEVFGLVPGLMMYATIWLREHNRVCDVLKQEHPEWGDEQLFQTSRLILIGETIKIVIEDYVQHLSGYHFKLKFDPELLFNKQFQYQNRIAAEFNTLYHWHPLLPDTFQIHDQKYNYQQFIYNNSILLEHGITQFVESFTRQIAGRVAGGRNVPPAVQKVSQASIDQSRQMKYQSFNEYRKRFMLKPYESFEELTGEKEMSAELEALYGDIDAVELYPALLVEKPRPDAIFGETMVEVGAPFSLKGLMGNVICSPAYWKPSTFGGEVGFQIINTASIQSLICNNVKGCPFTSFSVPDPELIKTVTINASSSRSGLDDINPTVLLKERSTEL
In short: (§1)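 Isolated ovine COX-1 and human recombinant COX-2 tested by ELISA-based inhibitor screening kit with compound at 10 and 50 µM. Positive control indomethacin at 0.1 µM (COX-1) or 6 µM (COX-2). Mean of duplicates; Student t-test.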

[2] = target: T1, Prostaglandin G/H synthase 2 (Homo sapiens); assay: Inhibition of human recombinant COX-2 at 10 uM; in short: as §1
[3] = Cytotoxicity against mouse […] cells after 48 hrs by MTT assay; assay type: cell-based
In short: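 J774 macrophages in DMEM (4 mM L-glutamine, 10% heat-inactivated FBS) were seeded at 1 × 10^5 cells/well and grown for 48 h at 37 °C, 5% CO2. They were then exposed to compounds at 25–400 µM for 48 h. MTT (0.1 mg/mL final) was added for 3 h, formazan was dissolved in DMSO/glycine buffer pH 10.5, and absorbance was read at 560 nm to give an IC50.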

[4] = target: T2, Prostaglandin G/H synthase 1 (Ovis aries) (UniProt P05979); assay: Inhibition of ovine COX-1 at 10 uM; in short: as §1
T2 sequence (whole entry): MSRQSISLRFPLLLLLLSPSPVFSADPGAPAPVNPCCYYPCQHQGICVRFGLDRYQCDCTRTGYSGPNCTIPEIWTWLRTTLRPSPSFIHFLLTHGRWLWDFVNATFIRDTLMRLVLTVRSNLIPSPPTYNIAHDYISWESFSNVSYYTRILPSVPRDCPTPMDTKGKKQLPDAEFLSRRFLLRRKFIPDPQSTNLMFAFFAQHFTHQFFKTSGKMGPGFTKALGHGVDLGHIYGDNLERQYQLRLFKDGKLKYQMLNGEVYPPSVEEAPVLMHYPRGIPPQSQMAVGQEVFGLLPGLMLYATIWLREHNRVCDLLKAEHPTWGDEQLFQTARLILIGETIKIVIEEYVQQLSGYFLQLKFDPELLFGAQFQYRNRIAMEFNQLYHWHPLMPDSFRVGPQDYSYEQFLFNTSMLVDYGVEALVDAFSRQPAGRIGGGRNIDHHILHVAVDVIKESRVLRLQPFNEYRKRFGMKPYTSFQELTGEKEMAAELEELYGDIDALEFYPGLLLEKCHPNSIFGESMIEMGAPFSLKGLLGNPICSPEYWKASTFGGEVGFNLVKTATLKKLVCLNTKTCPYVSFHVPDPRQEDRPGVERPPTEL

[5] = target: T2, Prostaglandin G/H synthase 1 (Ovis aries); assay: Inhibition of ovine COX-1 at 50 uM; in short: as §1
[6] = Induction of NO release in 0.1 M Tris-HCl and 0.1 mM DTPA at pH 7.4 measured for 20 mins in presence of cysteine; assay type: physicochemical; conditions: buffer, pH 7.4, 20 min
In short: (§2)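 Electrochemical NO detection with an ISO-NOP sensor. Compounds in DMSO added to 0.1 M Tris-HCl, 0.1 mM DTPA at pH 7.4 or 8.3. Cysteine (300 or 100 µM) added and NO recorded for 20 min at 25 or 37 °C; compound:Cys ratio 1:1 at 25 °C, with 3:1 and 37 °C runs also made.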

[7] = tested on: Rattus norvegicus; assay: Antiinflammatory activity in albino rat assessed as inhibition of carrageenan-induced paw edema at 100 umol/kg, po administered 1 hr before carrageenan challenge measured after 3 hrs by plethysmometric analysis relative to control; assay type: functional
In short: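 Albino rats of both sexes (150–200 g) were dosed orally as a suspension in 1% Tween 80 in saline, with vehicle controls. After 1 h, 0.1 mL 1% carrageenan or saline was injected subplantar. Paw volume was read by glass plethysmometer at 3 h. Edema = carrageenan-paw minus saline-paw volume; % inhibition vs vehicle; Student t-test.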

[8] = Cytotoxicity against human HT-29 cells expressing NF-kappaB-hrGFP assessed as highest non-cytotoxic dose for 100% cell survival after 24 hrs by MTT assay; assay type: cell-based; conditions: read-out: Activity
In short: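 HT-29 cells stably carrying pNF-κB-hrGFP, seeded at 0.5 × 10^6/mL in DMEM with 10% FBS, grown 24 h at 37 °C, 5% CO2. Compounds added in DMSO (<0.5% v/v final) at 12.5–400 µM for 24 h. Viability by MTT reduction (2 h), formazan dissolved in DMSO/glycine buffer, read at 560 nm.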

[9] = tested on: HT-29; assay: Pro-inflammatory activity in NFkappaB-GFP transfected human HT-29 cells at 25 to 400 uM after 24 hrs by propidium iodide staining-based flow cytometric analysis; assay type: ADME, cell-based; conditions: ht-29, 24 h
In short: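 Reporter HT-29-NF-κB-hrGFP cells given compound alone, without TNF-α, for 18–24 h at 37 °C after the same 2 h pre-incubation. GFP-positive live (propidium iodide-excluding) cells counted by flow cytometry; IL-8 in supernatant measured by bead-based flow cytometry.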

[10] = Induction of NO release in 0.1 M Tris-HCl and 0.1 mM DTPA at pH 8.3 measured for 20 mins in presence of cysteine; assay type: physicochemical; conditions: buffer, pH 8.3, 20 min; in short: as §2
[11] = tested on: Glycine max; assay: Inhibition of soybean lipoxygenase using arachidonic acid as substrate at 50 uM
In short: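 Soybean 15-lipoxygenase kit assay, arachidonic acid substrate, H2O2 as lipoxygenating agent in 0.1 M Tris-HCl pH 7.4. Single-point screen at 50 µM. IC50 found by varying concentration over 10–100 µM. Quercetin at 4 µM as positive control; duplicate means; Student t-test.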

[12] = tested on: HT-29; assay: Inhibition of NF-kappaB activation expressed in human HT-29 cells assessed as inhibition of TNFalpha-stimulated IL8 release at 100 uM after 24 hrs by flow cytometric analysis relative to control; assay type: cell-based
In short: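 Reporter HT-29-NF-κB-hrGFP cells pretreated 2 h with compound (DMSO <0.5%) at the highest concentration with 100% survival, then stimulated with TNF-α (3 ng/mL final) for 18–24 h at 37 °C. IL-8 in clarified supernatant measured by flow cytometric bead assay (500 events). Expressed as % of TNF-α/DMSO control ± SD; thalidomide as reference.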

Row | SMILES | inhibition [1] [%] | inhibition [2] [%] | IC50 [3] [µM] | inhibition [4] [%] | inhibition [5] [%] | Activity [6] [nM/min] | inhibition in vivo at 100 µmol/kg [7] [%] | MNTC at 24 h [8] [µM] | Activity [9] | Activity [10] [nM/min] | inhibition [11] [%] | inhibition [12] [%]
1 | Cc1[nH]cnc1C(=O)N/N=C/c1ccc2no[n+]([O-])c2c1 | 6.4 | 19.6 | 38 | 25.9 | 22.3 | 0 | 31 | 50 | Non-toxic | 0 | 0 | 
2 | O=C(N/N=C/c1c(-c2ccccc2)no[n+]1[O-])c1ccc2c(c1)OCO2 | 11.9 | 13.1 | 191 | 27 | 28.5 | 0 | 0 | 100 | Non-toxic | 0.39 | 0 | 4
3 | Cc1c(C(=O)N/N=C/c2ccc(N(C)C)cc2)no[n+]1[O-] | 22 | 17.8 | 129 | 22.5 | 25.3 |  | 19 | 100 | Non-toxic |  | 0 | 98
